From ChEMBL document CHEMBL3352538, “Vascular L-type Ca²⁺ channel blocking activity of sulfur-containing indole alkaloids from Glycosmis petelotii” (J Nat Prod, 2014)

Columns and labels:
[1] = molecular target: T1, Voltage-gated L-type calcium channel (Rattus norvegicus, UniProt P22002+Q02485+P27732); experiment: Inhibition of L-type calcium channel in endothelium-intact Wistar rat aorta rings assessed as relaxation of 0.3 uM phenylephrine-induced contraction
[2] = molecular target: T1, Voltage-gated L-type calcium channel; experiment: Inhibition of L-type calcium channel in Wistar rat tail artery myocytes assessed as reduction in L-type Ba(2+) current at Vh of -50 mV; conditions: for inhibition (INH): rat
[3] = molecular target: T1, Voltage-gated L-type calcium channel; experiment: Inhibition of L-type calcium channel in endothelium-denuded Wistar rat aorta rings assessed as relaxation of 60 mM K+-induced contraction; conditions: for inhibition (INH): rat
[4] = molecular target: T1, Voltage-gated L-type calcium channel; experiment: Inhibition of L-type calcium channel in endothelium-denuded Wistar rat aorta rings assessed as relaxation of phenylephrine-induced contraction; conditions: for inhibition (INH): rat
[5] = molecular target: T1, Voltage-gated L-type calcium channel; experiment: Inhibition of L-type calcium channel in Wistar rat aorta rings assessed as relaxation of phenylephrine-induced contraction in Ca2+ free medium
Method in brief: (§1)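 Rings in Ca2+-free PSS with 1 mM EGTA for 15 min, then 30 min incubation with vehicle or alkaloid. Contraction to 10 μM phenylephrine reflects sarcoplasmic reticulum Ca2+ release; 3.5 mM Ca2+ is then re-added with phenylephrine still present to index Ca2+ influx. Washed 45 min and repeated at a higher concentration. Expressed as % of 0.3 μM phenylephrine contraction in PSS.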

[6] = molecular target: T1, Voltage-gated L-type calcium channel; experiment: Inhibition of L-type calcium channel in Wistar rat aorta rings assessed as relaxation of phenylephrine-induced contraction in Ca2+ restored medium
Method in brief: as §1

[7] = molecular target: T1, Voltage-gated L-type calcium channel; experiment: Inhibition of L-type calcium channel in endothelium-denuded Wistar rat aorta rings assessed as relaxation of 30 mM K+-induced contraction
Method in brief: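 Endothelium-denuded rat aorta rings, isometric tension, equilibrated 60 min in PSS gassed with 95% O2/5% CO2 (pH 7.4). Contracted with 0.3 μM phenylephrine, or 30 or 60 mM K+ (KCl replacing NaCl).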

[8] = molecular target: T1, Voltage-gated L-type calcium channel; experiment: Inhibition of L-type calcium channel in endothelium-denuded Wistar rat aorta rings depolarized with 60 mM K+ solution assessed as relaxation of Ca2+-induced contraction at 43 and 128 uM in presence of 10 nM calcium channel agonist (S)-(-)Bay K 8644
Method in brief: (§2)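 Following the cumulative Ca2+ (0.03−3 mM) curve in endothelium-denuded rings depolarized with Ca2+-free 60 mM K+ PSS, with compound or vehicle present from 30 min beforehand, 10 nM (S)-(−)-Bay K 8644 was added after the last Ca2+ addition. Tone expressed as % of the response to 60 mM K+; mean ± SE, n = 4−17.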

[9] = molecular target: T1, Voltage-gated L-type calcium channel; experiment: Inhibition of L-type calcium channel in endothelium-denuded Wistar rat aorta rings depolarized with 60 mM K+ solution assessed as relaxation of Ca2+-induced contraction
Method in brief: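 Endothelium-denuded rings stimulated with 60 mM K+ for 15 min, then washed 90 min in Ca2+-free PSS with 1 mM EGTA, and stores emptied with 0.3 μM phenylephrine. Depolarized in Ca2+-free 60 mM K+ PSS, then cumulative Ca2+ (0.03−3 mM). Test substance or vehicle present 30 min before and throughout.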

[10] = molecular target: T1, Voltage-gated L-type calcium channel; experiment: Inhibition of L-type calcium channel in endothelium-denuded Wistar rat aorta rings depolarized with 60 mM K+ solution assessed as relaxation of Ca2+-induced contraction at 12 and 40 uM in presence of 10 nM calcium channel agonist (S)-(-)Bay K 8644
Method in brief: as §2

Compound | inhibition (INH) ([1]; rat) | inhibition (INH) [2] | inhibition (INH) [3] | inhibition (INH) [4] | inhibition (INH) [5] | pIC50 [1] | inhibition (INH) [6] | pIC50 [7] | inhibition (INH) [8] | pIC50 [3] | pIC50 [4] | inhibition (INH) [9] | inhibition (INH) [10] | IC50 [2] [µM]
COc1ccc(CCN(C)CCCC(C#N)(c2ccc(OC)c(OC)c2)C(C)C)cc1OC (stereo not given) | Dose-dependent effect | Dose-dependent effect | Dose-dependent effect | Dose-dependent effect |  |  |  |  |  |  |  |  |  | 
CSC(=O)NCCc1c[nH]c2ccccc12 |  |  | Dose-dependent effect | Dose-dependent effect | Not Active | 4.2 | Active | 3.9 | Not Active | 4.1 | 4.3 | Dose-dependent effect |  | 
CSC(=O)N(C)CCc1c[nH]c2ccccc12 |  | Dose-dependent effect | Dose-dependent effect | Dose-dependent effect | Not Active | 4.4 |  | 4.5 |  | 4.8 | 4.7 | Dose-dependent effect | Not Active | 251
